In ChEMBL document CHEMBL1157406, “Cytotoxic metabolites from the fungal endophyte Alternaria sp. and their subsequent detection in its host plant Polygonum senegalense” (J Nat Prod, 2008):

Assays:
Aurora kinase B = Aurora kinase B (Homo sapiens, UniProt Q96GD4); test: Inhibition of recombinant Aurora B phosphorylation in human HT29 cells; assay type: cell-based, HT-29
Procedure, shortened: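 HT29 cells pretreated 90 min with 10 µM staurosporine, then compound 90 min at 37 °C, then calyculin A 30 min. Lysates captured on antibody-coated plates; phospho-histone H3 detected with anti-P-His H3 as the Aurora B read-out.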

[1] = molecular target: Insulin-like growth factor 1 receptor (Homo sapiens, UniProt P08069); test: Inhibition of recombinant IGF1R phosphorylation transfected in mouse embryonic fibroblast
Procedure, shortened: (§1)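 Mouse embryonic fibroblasts stably transfected with FLT3 or IGF1-R; 90 min pretreatment with 10 µM staurosporine, compound 90 min at 37 °C. Stimulation with FLT3-ligand 5 min (FLT3) or IGF1 3 min (IGF1-R). Lysates captured on antibody-coated plates; autophosphorylation detected with antiphosphotyrosine PY99.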

[2] = molecular target: Vascular endothelial growth factor receptor 2 (Homo sapiens, UniProt P35968); test: Inhibition of recombinant VEGFR2 phosphorylation in human HUE cells; assay type: cell-based
Procedure, shortened: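 Human endothelial HUE cells pretreated 90 min with 10 µM staurosporine, compound 90 min at 37 °C, then VEGF165 7 min. Lysates captured on antibody-coated plates; VEGF-R2 autophosphorylation detected with antiphosphotyrosine PY99.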

[3] = molecular target: T1, Receptor-type tyrosine-protein kinase FLT3 (Homo sapiens, UniProt P36888); test: Inhibition of recombinant FLT3 phosphorylation transfected in mouse embryonic fibroblast; procedure, shortened: as §1
T1 sequence (P36888 whole entry): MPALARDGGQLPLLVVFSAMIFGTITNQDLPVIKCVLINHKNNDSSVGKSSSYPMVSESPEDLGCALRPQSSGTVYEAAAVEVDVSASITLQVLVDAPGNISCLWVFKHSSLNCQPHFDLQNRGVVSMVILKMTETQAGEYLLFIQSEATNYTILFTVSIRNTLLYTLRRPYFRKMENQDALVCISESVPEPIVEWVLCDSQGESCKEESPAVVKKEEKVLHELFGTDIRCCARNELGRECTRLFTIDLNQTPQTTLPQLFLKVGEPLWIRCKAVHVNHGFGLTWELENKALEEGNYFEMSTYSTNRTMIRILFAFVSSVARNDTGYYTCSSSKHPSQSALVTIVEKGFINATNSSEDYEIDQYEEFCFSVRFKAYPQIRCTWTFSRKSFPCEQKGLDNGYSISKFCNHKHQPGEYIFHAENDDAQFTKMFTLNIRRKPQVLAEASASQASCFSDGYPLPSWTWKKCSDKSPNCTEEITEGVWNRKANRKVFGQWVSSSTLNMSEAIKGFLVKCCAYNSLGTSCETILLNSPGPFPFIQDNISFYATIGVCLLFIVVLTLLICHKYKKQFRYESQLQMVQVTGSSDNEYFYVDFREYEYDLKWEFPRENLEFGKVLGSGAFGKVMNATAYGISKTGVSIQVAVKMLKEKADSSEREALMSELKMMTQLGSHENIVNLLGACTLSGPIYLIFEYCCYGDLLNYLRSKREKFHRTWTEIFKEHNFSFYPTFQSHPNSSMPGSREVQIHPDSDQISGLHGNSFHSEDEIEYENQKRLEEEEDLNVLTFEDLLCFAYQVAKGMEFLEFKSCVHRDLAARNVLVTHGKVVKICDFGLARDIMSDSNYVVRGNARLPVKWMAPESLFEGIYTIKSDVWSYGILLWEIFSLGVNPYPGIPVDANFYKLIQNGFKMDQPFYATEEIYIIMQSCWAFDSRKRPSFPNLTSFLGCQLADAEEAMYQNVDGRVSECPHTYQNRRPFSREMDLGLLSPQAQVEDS

Measured: IC50

Chain of Insulin-like growth factor 1 receptor (P08069 31-736 limits assumed): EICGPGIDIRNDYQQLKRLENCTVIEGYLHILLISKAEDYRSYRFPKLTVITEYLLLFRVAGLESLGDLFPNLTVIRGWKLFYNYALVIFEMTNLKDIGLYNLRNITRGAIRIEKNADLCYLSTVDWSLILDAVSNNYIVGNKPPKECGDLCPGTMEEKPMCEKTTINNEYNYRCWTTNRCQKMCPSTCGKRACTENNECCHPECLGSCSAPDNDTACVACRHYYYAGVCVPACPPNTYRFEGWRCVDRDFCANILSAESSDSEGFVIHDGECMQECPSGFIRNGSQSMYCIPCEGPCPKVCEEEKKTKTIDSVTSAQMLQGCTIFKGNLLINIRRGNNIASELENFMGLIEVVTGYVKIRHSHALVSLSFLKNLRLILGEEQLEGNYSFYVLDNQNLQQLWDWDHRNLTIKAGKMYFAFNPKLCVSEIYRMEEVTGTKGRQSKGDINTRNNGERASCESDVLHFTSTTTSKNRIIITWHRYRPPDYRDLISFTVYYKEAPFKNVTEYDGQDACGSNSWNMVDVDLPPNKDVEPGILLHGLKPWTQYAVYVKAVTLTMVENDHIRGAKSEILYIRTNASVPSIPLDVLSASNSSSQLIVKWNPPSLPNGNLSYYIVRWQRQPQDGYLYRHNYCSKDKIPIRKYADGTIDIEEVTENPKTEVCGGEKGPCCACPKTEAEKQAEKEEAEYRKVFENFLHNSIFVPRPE
Chain of Insulin-like growth factor 1 receptor (P08069 741-1367 limits assumed): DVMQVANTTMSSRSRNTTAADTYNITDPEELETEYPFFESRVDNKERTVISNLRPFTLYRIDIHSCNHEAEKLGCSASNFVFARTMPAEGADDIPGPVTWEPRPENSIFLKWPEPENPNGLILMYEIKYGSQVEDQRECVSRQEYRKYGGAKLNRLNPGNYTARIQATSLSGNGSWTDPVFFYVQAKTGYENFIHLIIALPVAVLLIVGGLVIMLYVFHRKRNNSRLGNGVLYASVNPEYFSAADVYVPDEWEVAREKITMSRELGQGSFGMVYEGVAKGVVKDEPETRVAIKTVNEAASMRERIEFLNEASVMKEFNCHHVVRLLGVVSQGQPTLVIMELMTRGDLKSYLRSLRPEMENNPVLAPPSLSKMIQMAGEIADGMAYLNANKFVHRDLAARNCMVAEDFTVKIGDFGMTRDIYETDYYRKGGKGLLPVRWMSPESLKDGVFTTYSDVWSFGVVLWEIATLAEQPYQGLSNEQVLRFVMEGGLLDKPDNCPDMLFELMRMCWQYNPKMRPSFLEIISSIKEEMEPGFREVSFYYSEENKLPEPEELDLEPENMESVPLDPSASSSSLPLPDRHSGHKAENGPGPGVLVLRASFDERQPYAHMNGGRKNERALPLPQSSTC
Chain of Aurora kinase B (Q96GD4 whole entry): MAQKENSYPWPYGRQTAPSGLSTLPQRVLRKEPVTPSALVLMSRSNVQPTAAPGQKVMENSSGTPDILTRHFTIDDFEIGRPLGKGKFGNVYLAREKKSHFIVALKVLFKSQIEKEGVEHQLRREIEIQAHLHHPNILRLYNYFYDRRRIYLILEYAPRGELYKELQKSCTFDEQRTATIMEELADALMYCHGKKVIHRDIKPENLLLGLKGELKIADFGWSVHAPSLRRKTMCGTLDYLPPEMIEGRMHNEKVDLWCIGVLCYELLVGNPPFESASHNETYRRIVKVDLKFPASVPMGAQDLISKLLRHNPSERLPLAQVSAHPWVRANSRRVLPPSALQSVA
Chain of Vascular endothelial growth factor receptor 2 (P35968 whole entry): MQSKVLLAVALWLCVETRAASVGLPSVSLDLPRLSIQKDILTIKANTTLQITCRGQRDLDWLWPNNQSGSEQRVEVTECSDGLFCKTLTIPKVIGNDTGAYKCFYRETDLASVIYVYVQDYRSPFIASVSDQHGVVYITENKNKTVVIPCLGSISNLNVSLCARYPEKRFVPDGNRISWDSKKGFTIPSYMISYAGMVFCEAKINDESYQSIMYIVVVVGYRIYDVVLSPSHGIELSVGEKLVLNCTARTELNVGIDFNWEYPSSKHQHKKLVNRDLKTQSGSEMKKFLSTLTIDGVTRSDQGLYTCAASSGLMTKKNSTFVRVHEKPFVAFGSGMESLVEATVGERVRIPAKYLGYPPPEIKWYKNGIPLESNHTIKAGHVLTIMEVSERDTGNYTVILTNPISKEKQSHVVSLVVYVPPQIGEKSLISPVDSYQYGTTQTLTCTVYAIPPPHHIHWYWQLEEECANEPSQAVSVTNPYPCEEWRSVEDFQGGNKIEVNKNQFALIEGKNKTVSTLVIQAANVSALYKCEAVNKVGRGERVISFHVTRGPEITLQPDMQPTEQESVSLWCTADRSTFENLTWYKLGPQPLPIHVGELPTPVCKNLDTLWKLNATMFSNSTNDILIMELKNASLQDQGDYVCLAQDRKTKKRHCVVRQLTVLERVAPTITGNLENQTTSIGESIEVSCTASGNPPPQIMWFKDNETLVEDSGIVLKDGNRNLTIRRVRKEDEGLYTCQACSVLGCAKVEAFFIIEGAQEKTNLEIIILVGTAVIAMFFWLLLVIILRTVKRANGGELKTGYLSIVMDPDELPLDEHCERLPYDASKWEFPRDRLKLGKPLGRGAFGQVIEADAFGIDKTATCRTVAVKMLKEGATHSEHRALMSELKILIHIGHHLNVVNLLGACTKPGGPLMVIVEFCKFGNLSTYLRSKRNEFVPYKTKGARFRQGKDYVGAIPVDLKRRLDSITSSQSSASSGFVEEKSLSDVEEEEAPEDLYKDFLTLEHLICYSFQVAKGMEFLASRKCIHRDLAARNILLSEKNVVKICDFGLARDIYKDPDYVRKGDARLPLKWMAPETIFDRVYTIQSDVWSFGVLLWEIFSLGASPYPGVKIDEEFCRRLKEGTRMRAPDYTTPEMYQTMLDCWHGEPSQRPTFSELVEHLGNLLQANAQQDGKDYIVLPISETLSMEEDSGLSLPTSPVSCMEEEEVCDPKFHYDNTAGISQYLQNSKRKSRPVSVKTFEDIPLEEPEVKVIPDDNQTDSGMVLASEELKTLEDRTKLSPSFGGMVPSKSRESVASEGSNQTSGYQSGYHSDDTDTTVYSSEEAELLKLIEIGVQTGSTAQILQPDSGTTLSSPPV

Cc1cc(O)cc2oc(=O)c3c(O)cc(O)cc3c12 [ALTERNARIOL]
3.87 µM: all assays above
